# Reference: ChEMBL document CHEMBL1127813, “Pseudopeptide inhibitors of Ras farnesyl-protein transferase” (J Med Chem, 1994)
# The source made the active and inactive calls. The calls are words filed in the database; no cut-off is given here.
# Key:
# [1] = system: NIH3T3; assay: The cytotoxic endpoint, the highest nontoxic concentration for cultured NIH3T3 cells; assay type: functional, cell-based; conditions: Mus musculus
# Summary of the method: (§1)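 NIH3T3 fibroblasts exposed to compound for 48 h; viability read by MTT staining. Endpoint is the highest concentration tolerated without toxicity. Top concentration tested was 100 μM for most compounds; one lactone was dosed up to 1 mM.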
# [2] = biological target: T1, Protein farnesyltransferase (Mus musculus) (UniProt Q61239+Q8K2I1); assay: Inhibition of v-ras posttranslational processing in NIH3T3 cells at 1 uM; assay type: cell-based
# Summary of the method: (§2)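 NIH 3T3 cells expressing viral Ha-ras were metabolically labeled with [³⁵S]methionine while exposed to compound or solvent control. Cells were lysed after 24 h and Ras was immunoprecipitated to assess posttranslational processing. Scored as percent inhibition of processing; +++ means ≥90% inhibition. Lovastatin 15 μM was the reference.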
# [3] = biological target: Protein farnesyltransferase (Bos taurus, UniProt P29702+P49355); assay: Inhibitory activity against Ras Farnesyl Protein transferase from bovine brain
# Summary of the method: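 FPTase purified from bovine brain (about 1 nM) incubated with [³H]FPP, recombinant Harvey-Ras and varying inhibitor concentrations. Protein was acid-precipitated and Ras-bound label counted by scintillation. IC50 is the concentration halving label incorporation relative to the no-inhibitor control, given as mean ± SEM with the number of determinations.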
# [4] = biological target: T1, Protein farnesyltransferase (Mus musculus); assay: Inhibition of v-ras posttranslational processing in NIH3T3 cells at 100 uM; assay type: cell-based; summary of the method: as §2
# [5] = biological target: T1, Protein farnesyltransferase (Mus musculus); assay: Inhibition of v-ras posttranslational processing in NIH3T3 cells at 15 uM; assay type: cell-based; summary of the method: as §2
# [6] = biological target: T1, Protein farnesyltransferase (Mus musculus); assay: Inhibition of v-ras posttranslational processing in NIH3T3 cells at 5 uM (No inhibition); assay type: cell-based; summary of the method: as §2
# [7] = system: NIH3T3; assay: Highest nontoxic concentration in NIH3T3 cells; assay type: functional, cell-based; conditions: Mus musculus; summary of the method: as §1
# [8] = biological target: T2, Geranylgeranyl transferase type I (Bos taurus, UniProt P29702+Q5EAD5); assay: In vitro inhibition of bovine type-1 geranylgeranyl transferase; assay type: protein-complex assay
# [9] = biological target: T1, Protein farnesyltransferase (Mus musculus); assay: Inhibition of v-ras posttranslational processing in NIH3T3 cells at 10 uM; assay type: cell-based; summary of the method: as §2
# [10] = biological target: T2, Geranylgeranyl transferase type I; assay: Inhibitory activity against bovine type-1 geranylgeranyl transferase.; assay type: protein-complex assay
# [11] = biological target: T1, Protein farnesyltransferase (Mus musculus); assay: Inhibition of v-ras posttranslational processing in NIH3T3 cells (No inhibition); assay type: cell-based; summary of the method: as §2
# [12] = The binding affinity against Ras protein
Compound,IC50 [3] [nM],IC50 [10] [nM],Concentration [1] [µM],also measured
CCC(C)[C@@H](CN[C@@H](Cc1ccccc1)C(=O)N[C@@H](CCSC)C(=O)OC)NCC(N)CS (stereo partly specified),,,1,inhibition [2]: 10%
CC[C@H](C)[C@H](NC(=O)[C@@H](NC(=O)[C@@H](N)CS)[C@@H](C)CC)C(=O)N[C@@H](CCO)C(=O)O,330,,,
CCC(C)[C@H](NC[C@@H](NC(=O)[C@@H](N)CS)C(C)CC)C(=O)N[C@@H](CCO)C(=O)O (stereo partly specified),150,,,
CC[C@@H](C)[C@H](NC[C@@H](NC[C@@H](N)CS)[C@H](C)CC)C(=O)N[C@H]1CCOC1=O,,,> 1000,inhibition [4]: > 90%
CC[C@H](C)C(=O)O[C@H]1C[C@@H](C)C=C2C=C[C@H](C)[C@H](CC[C@@H]3C[C@@H](O)CC(=O)O3)[C@H]21,,,,inhibition [5]: > 90%
CCC(C)[C@H](NCC(N)CS)C(=O)N[C@@H](Cc1ccccc1)C(=O)N[C@@H](CCSC)C(=O)OCc1ccccc1 (stereo partly specified),,,,inhibition [6]: inactive; Concentration [7]: 5 µM
CCCCCCCCCCOC(=O)[C@H](CCSC)NC(=O)[C@H](Cc1ccccc1)NC(=O)[C@@H](NCC(N)CS)C(C)CC (stereo partly specified),,,,Concentration [7]: 2 µM
CCOC(=O)[C@H](CCSC)NC(=O)[C@H](Cc1ccccc1)NC(=O)[C@@H](NCC(N)CS)C(C)CC (stereo partly specified),,,10,inhibition [9]: 10%
CC[C@H](C)[C@H](NC[C@@H](N)CS)C(=O)N[C@H](C(=O)N[C@H]1CCOC1=O)[C@@H](C)CC,,,> 100,inhibition [4]: 30%
CC[C@H](C)[C@H](NC[C@@H](NC[C@@H](N)CS)[C@@H](C)CC)C(=O)N[C@@H](CCO)C(=O)O,20,45000,> 100,inhibition [11]: inactive; Ki [12]: 20 nM
CC[C@H](C)[C@H](NC(=O)[C@@H](NC(=O)[C@@H](N)CS)C(C)C)C(=O)N[C@@H](CCSC)C(=O)O,165,49000,,
CC[C@H](C)[C@H](NC(=O)[C@@H](NC[C@@H](N)CS)C(C)C)C(=O)N[C@@H](CC(C)C)C(=O)O,550,,,
CC[C@H](C)[C@H](NC[C@@H](N)CS)C(=O)N[C@H](C(=O)N[C@@H](CCO)C(=O)O)[C@@H](C)CC,42,8000,> 100,inhibition [11]: inactive
CC[C@H](C)[C@H](NC(=O)[C@@H](NCCCS)C(C)C)C(=O)N[C@@H](CCSC)C(=O)O,29,2200,,

# The next lines start with results.
IC50 [3] [nM],IC50 [10] [nM],Compound,Concentration [1] [µM],also measured
400,,CCC(C)[C@@H](CN[C@@H](Cc1ccccc1)C(=O)N[C@@H](CCSC)C(=O)O)NCCCS (stereo partly specified),,IC50 [8]: > 10000 nM
7,28,CC[C@H](C)[C@H](NC(=O)[C@@H](NC[C@@H](N)CS)C(C)C)C(=O)N[C@@H](CCSC)C(=O)O,,
140,,CCC(C)[C@H](NCC(N)CS)C(=O)N[C@H](CN[C@@H](CCSC)C(=O)O)Cc1ccccc1 (stereo partly specified),,IC50 [8]: 1100 nM
18,310,CC[C@H](C)[C@H](NC[C@@H](N)CS)C(=O)N[C@@H](Cc1ccccc1)C(=O)N[C@@H](CCSC)C(=O)O,> 100,inhibition [4]: 10%
4.8,,CCC(C)[C@@H](CN[C@@H](Cc1ccccc1)C(=O)N[C@@H](CCSC)C(=O)O)NCC(N)CS (stereo partly specified),> 100,inhibition [4]: 30%; IC50 [8]: 5750 nM
50,> 10000,CC[C@H](C)[C@H](NCCCS)C(=O)N[C@@H](Cc1ccccc1)C(=O)N[C@@H](CCSC)C(=O)O,,
27,300000,CC[C@H](C)[C@H](NC(=O)[C@@H](N)CS)C(=O)N[C@@H](Cc1ccccc1)C(=O)N[C@@H](CCSC)C(=O)O,,
